In ChEMBL document CHEMBL1250523, “Synthesis and biological activities of new di- and trimeric quinoline derivatives” (Bioorg Med Chem, 2010) one finds IC50 data, which are given here for 3 compounds.

Common to all, as to format: protein assay
The target in test [1] is Bcl-xL/BAK (Homo sapiens, UniProt Q07817). The test is described as follows: Inhibition of GST-tagged […]/FITC-conjugated Bak interaction by fluorescence polarisation assay. Background: Fluorescence polarisation rises when a labelled molecule tumbles more slowly, as on binding a larger partner.
In test [2] the target is Bcl-xL/BH3-interacting domain death agonist (Homo sapiens, UniProt Q07817). Nature of the test: Inhibition of GST-tagged Bcl-xl/FITC-conjugated Bid interaction by fluorescence polarisation assay.
For test [3], the target named is Bcl-xL/BAX (Homo sapiens, UniProt Q07812+Q07817). The test is described as follows: Inhibition of GST-tagged Bcl-xl/FITC-conjugated Bax interaction by fluorescence polarisation assay.
Test [4] has as its target Bcl-xL/Bcl-2-binding component 3 (Homo sapiens, UniProt Q07817+Q9BXH1). The test is described as follows: Inhibition of GST-tagged Bcl-xl/FITC-conjugated PUMA interaction by fluorescence polarisation assay.
Test [5] concerns the target Bcl-xL/Bcl-2-like protein 11 (Homo sapiens, UniProt Q07817). The test is described as follows: Inhibition of GST-tagged Bcl-xl/FITC-conjugated Bim interaction by fluorescence polarisation assay.
Test [6] has as its target Apoptosis regulator BAX/Bcl-2 (Homo sapiens, UniProt P10415+Q07812). Nature of the test: Inhibition of GST-tagged Bcl-2/FITC-conjugated Bax interaction by fluorescence polarisation assay. In a few lines:
(§1)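 Recombinant GST-fused anti-apoptotic protein (Bcl-xl, Bcl-2, Bfl-1 or Mcl-1, each lacking its C-terminal tail) at 100 nM, incubated in the dark with 15 nM N-terminally FITC-labelled BH3 peptide (Bak, Bax, Bid or Bim) and a range of compound concentrations. Fluorescence polarisation was read, and IC50 was derived from the concentration-response curve.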

The target of test [7] is Apoptosis regulator BAX/Bcl-2-related protein A1 (Homo sapiens, UniProt Q07812+Q16548). Nature of the test: Inhibition of GST-tagged Bfl-1/FITC-conjugated Bax interaction by fluorescence polarisation assay. In a few lines: as §1
For test [8], the target named is Apoptosis regulator BAX/Induced myeloid leukemia cell differentiation protein Mcl-1 (Homo sapiens, UniProt Q07812+Q07820). Nature of the test: Inhibition of GST-tagged Mcl-1/FITC-conjugated Bax interaction by fluorescence polarisation assay. The method, boiled down: as §1
Apoptosis regulator BAX/Induced myeloid leukemia cell differentiation protein Mcl-1, sequence (Q07820 whole entry): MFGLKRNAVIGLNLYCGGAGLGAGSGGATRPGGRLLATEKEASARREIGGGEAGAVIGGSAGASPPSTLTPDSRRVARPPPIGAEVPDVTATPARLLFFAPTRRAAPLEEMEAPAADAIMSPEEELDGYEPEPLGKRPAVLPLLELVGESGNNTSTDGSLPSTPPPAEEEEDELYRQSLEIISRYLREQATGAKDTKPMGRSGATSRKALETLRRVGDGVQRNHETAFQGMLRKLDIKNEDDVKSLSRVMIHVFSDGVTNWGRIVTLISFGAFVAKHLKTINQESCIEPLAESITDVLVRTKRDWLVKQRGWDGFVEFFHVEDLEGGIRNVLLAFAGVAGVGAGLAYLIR
Apoptosis regulator BAX/Induced myeloid leukemia cell differentiation protein Mcl-1, sequence (Q07812 whole entry): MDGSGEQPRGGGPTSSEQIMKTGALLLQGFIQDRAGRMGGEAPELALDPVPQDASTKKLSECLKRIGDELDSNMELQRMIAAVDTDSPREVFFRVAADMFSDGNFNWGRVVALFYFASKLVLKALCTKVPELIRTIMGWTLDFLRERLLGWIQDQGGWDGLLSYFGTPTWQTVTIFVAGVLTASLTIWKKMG

Bcl-xL/BAX, sequence (Q07817 whole entry): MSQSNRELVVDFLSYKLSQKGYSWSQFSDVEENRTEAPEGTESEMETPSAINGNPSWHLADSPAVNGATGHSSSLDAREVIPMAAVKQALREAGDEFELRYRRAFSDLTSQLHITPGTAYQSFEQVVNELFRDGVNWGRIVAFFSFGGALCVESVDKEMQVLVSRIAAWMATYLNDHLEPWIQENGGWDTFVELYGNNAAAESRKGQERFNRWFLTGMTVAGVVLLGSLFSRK
Bcl-xL/BAX, sequence (Q07812 whole entry): as the sequence (Q07812 whole entry) above
Bcl-xL/Bcl-2-binding component 3, sequence (Q07817 whole entry): as the sequence (Q07817 whole entry) above
Bcl-xL/Bcl-2-binding component 3, sequence (Q9BXH1 whole entry): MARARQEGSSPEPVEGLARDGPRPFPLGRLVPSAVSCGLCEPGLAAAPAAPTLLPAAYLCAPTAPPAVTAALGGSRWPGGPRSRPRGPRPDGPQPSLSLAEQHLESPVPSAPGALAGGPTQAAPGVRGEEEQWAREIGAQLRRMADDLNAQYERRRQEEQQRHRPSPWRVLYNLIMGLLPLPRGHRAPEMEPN
Bcl-xL/Bcl-2-like protein 11, sequence (Q07817 whole entry): as the sequence (Q07817 whole entry) above
Bcl-xL/Bcl-2-like protein 11, sequence (O43521 whole entry, further chain): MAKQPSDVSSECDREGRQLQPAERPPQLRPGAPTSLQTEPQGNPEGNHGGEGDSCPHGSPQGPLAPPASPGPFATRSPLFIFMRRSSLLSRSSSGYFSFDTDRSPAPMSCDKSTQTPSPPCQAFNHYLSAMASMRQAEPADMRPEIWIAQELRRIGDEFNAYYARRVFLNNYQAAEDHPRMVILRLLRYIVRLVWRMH
Bcl-xL/BH3-interacting domain death agonist, sequence (Q07817 whole entry, the tested form may be a part): as the sequence (Q07817 whole entry) above
Bcl-xL/BH3-interacting domain death agonist, sequence (P55957 whole entry, further chain, the tested form may be a part): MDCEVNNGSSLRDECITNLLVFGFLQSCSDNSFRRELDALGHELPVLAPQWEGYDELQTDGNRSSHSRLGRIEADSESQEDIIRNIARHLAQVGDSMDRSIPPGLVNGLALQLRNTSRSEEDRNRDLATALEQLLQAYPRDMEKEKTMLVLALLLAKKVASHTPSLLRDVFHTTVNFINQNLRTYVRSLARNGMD
Bcl-xL/BAK, sequence (Q07817 whole entry, the tested form may be a part): as the sequence (Q07817 whole entry) above
Bcl-xL/BAK, sequence (Q16611 whole entry, further chain, the tested form may be a part): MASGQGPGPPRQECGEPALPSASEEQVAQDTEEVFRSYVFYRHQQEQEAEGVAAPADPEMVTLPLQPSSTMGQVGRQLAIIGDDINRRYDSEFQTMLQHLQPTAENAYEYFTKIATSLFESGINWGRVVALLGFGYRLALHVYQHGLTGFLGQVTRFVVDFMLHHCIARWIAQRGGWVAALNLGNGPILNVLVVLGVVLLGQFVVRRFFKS
Apoptosis regulator BAX/Bcl-2-related protein A1, sequence (Q07812 whole entry): as the sequence (Q07812 whole entry) above
Apoptosis regulator BAX/Bcl-2-related protein A1, sequence (Q16548 whole entry): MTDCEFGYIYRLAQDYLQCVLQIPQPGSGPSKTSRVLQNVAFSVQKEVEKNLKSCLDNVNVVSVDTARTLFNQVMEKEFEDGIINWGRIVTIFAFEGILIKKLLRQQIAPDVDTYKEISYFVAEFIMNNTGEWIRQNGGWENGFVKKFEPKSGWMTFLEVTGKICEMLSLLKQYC
Apoptosis regulator BAX/Bcl-2, sequence (P10415 whole entry, the tested form may be a part): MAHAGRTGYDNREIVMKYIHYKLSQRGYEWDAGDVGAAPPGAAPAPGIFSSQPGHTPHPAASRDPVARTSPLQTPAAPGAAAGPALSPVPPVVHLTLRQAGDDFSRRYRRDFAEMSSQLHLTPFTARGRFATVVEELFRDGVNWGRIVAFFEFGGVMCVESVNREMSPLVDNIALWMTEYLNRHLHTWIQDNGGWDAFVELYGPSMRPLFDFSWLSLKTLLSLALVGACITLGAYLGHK
Apoptosis regulator BAX/Bcl-2, sequence (Q07812 whole entry, the tested form may be a part): as the sequence (Q07812 whole entry) above

On to `CCC(C)c1cc(-c2cc3c(CC(C)C)cc(-c4cc5c(C(C)C)cccc5nc4OC)cc3nc2OC)cc2nc(OC)ccc12` (racemic), for which the IC50 is 25 µM in test [1]; 27 µM in test [2]; 26 µM in test [3]; 42 µM in test [4]; 92.5 µM in test [5]; 43 µM in test [6]. Further, the results for the IC50 in test [7] and in test [8] were 68 µM and 45.5 µM, respectively.
`COc1ccc2c(CC(C)C)cc(-c3cc4c(C(C)C)cccc4nc3OC)cc2n1`: the IC50 in test [1] was above 1000 µM; in test [2], above 1000 µM; in test [3], above 1000 µM; in test [4], above 1000 µM; in test [5], 29 µM.
Turning to `CCOc1nc2ccccc2cc1-c1cc(C(C)C)c2cc(-c3cc(C(C)C)c4ccc(OC)nc4c3)c(OC)nc2c1`, the IC50 in test [1] was found to be 74 µM; in test [2] it was 21 µM; in test [3], 243 µM; in test [4], 54 µM; in test [5] it was 47 µM.

The term IC50 denotes the concentration that inhibits the measured activity by half.
